From ChEMBL document CHEMBL4177633 (Bioorg Med Chem, 2017)
Active and inactive are the calls of the source. The calls are words filed in the database; no cut-off is given here.

Legend:
U-937 = experiment: Inhibition of [ethanolamine-1-3H]AEA uptake in human U937 cell homogenate preincubated for 20 mins followed by AEA addition measured after 5 mins by scintillation counting method; type: functional, cell-based; conditions: in the assay text read “intact human U937 cells” for “human U937 cell homogenate”
Method in brief: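 Intact U937 cells (0.5 × 10^6) in serum-free medium. Preincubated 20 min at 37 °C with compound at a 10 μM screening concentration, then 5 min at 37 °C with 100 nM AEA plus 0.5 nM [ethanolamine-1-3H]AEA. Stopped on ice and by rapid filtration over GF/C filters presoaked in PBS/0.2% BSA. Washed with ice-cold PBS/1% fatty acid-free BSA, then scintillation counted.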

Cannabinoid receptor 2 = Cannabinoid receptor 2 (Homo sapiens, UniProt P34972); experiment: Displacement of [3H]CP55,940 from human CB2 receptor expressed in CHO-K1 cell membranes after 1.5 hrs by liquid scintillation counting assay
Cannabinoid receptor 2, sequence (P34972 whole entry): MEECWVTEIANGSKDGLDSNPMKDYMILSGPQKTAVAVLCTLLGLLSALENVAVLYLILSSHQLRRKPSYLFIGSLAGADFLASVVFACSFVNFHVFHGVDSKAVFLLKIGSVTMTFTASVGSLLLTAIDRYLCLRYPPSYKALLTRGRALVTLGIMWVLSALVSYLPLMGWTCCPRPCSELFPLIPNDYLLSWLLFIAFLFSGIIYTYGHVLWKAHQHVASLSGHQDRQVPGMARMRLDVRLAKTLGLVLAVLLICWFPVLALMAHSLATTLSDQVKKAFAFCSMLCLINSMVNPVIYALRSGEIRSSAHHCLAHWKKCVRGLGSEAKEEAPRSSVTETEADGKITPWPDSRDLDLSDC

[1] = target: T1, Monoglyceride lipase (Homo sapiens) (UniProt Q99685); experiment: Inhibition of MAGL in human U937 cell homogenate assessed as decrease in [ethanolamine-1-3H]AEA levels up to 10 uM preincubated for 30 mins followed by AEA addition measured after 15 mins by liquid scintillation counting method
T1 sequence (whole entry): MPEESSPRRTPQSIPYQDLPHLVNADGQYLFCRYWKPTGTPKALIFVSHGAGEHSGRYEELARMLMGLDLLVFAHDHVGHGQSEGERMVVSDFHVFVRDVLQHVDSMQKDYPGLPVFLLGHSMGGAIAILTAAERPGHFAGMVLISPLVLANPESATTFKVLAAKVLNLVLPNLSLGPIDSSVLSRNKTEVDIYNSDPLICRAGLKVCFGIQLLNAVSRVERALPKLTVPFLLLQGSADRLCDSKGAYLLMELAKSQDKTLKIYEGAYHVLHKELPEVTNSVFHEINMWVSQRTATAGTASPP
Method in brief: (§1)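 U937 cell homogenate (100 μg) in 10 mM Tris-HCl, 1 mM EDTA, pH 8, 0.1% fatty acid-free BSA. Compound screened at 10 μM, 30 min at 37 °C. Then 100 nM AEA with 1 nM [ethanolamine-1-3H]AEA tracer added, 15 min at 37 °C. Stopped with ice-cold CHCl3:MeOH (1:1), centrifuged, tritium in aqueous phase counted by liquid scintillation. Data as mean with 95% CI, n = 3.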

[2] = target: T2, Fatty-acid amide hydrolase 1 (Homo sapiens, UniProt O00519); experiment: Inhibition of FAAH in human U937 cell homogenate assessed as decrease in [ethanolamine-1-3H]AEA levels preincubated for 30 mins followed by AEA addition measured after 15 mins by liquid scintillation counting method; method in brief: as §1
T2 sequence (O00519 whole entry): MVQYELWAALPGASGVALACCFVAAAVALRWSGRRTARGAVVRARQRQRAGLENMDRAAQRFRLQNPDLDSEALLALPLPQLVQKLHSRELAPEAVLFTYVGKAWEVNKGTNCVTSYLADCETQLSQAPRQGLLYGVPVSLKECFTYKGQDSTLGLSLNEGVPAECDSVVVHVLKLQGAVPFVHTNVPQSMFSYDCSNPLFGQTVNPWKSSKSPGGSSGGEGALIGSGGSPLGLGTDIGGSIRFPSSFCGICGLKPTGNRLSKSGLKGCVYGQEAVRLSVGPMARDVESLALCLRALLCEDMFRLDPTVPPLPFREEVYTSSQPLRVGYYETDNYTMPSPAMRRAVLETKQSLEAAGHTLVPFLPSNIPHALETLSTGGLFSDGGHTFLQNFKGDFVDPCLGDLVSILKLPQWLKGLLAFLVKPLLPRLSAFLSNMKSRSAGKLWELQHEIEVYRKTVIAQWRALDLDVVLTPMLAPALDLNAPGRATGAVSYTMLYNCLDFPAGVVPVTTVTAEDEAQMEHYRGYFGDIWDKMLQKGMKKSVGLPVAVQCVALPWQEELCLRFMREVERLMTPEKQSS

Cannabinoid receptor 1 [3] = target: T3, Cannabinoid receptor 1 (Homo sapiens, UniProt P21554); experiment: Negative allosteric modulation of human CB1 receptor expressed in HEK293 cells assessed as inhibition of 33 nM CP55,940-induced SRE transcriptional activity after 5 hrs by luciferase reporter gene assay; type: functional, cell-based
T3 sequence (P21554 whole entry): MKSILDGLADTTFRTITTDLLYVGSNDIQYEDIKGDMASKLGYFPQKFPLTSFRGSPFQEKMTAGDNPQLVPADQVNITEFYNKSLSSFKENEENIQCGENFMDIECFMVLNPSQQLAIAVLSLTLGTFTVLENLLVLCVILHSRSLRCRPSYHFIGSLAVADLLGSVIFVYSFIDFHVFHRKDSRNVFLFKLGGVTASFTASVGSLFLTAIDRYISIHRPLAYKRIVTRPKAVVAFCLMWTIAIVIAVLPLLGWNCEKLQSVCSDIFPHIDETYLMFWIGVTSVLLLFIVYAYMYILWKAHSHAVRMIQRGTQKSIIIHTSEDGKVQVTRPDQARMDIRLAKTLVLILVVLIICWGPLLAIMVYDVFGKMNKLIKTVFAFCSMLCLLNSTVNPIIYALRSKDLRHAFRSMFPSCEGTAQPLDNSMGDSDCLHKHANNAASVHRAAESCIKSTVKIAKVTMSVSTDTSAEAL

Cannabinoid receptor 1 [4] = target: T3, Cannabinoid receptor 1; experiment: Positive allosteric modulation of human CB1 receptor expressed in CHO-K1 cell membranes assessed as induction of [3H]CP55,940 binding after 1.5 hrs by liquid scintillation counting assay; type: functional
[5] = target: T4, Fatty-acid amide hydrolase 1 (Homo sapiens) (UniProt O00519); experiment: Inhibition of FAAH in human U937 cell homogenate assessed as decrease in [ethanolamine-1-3H]AEA levels up to 10 uM preincubated for 30 mins followed by AEA addition measured after 15 mins by liquid scintillation counting method; method in brief: as §1
T4 sequence (whole entry): T2 sequence (O00519 whole entry)

Monoglyceride lipase = target: T5, Monoglyceride lipase (Homo sapiens, UniProt Q99685); experiment: Inhibition of MAGL in human U937 cell homogenate assessed as decrease in [ethanolamine-1-3H]AEA levels preincubated for 30 mins followed by AEA addition measured after 15 mins by liquid scintillation counting method; method in brief: as §1
T5 sequence (Q99685 whole entry): T1 sequence (whole entry)

Cannabinoid receptor 1 [6] = target: T3, Cannabinoid receptor 1; experiment: Positive allosteric modulation of human CB1 receptor expressed in CHO-K1 cell membranes assessed as induction of [3H]CP55,940 binding at 100 uM after 1.5 hrs by liquid scintillation counting assay relative to control; type: functional
Cannabinoid receptor 1 [7] = target: T3, Cannabinoid receptor 1; experiment: Positive allosteric modulation of human CB1 receptor expressed in CHO-K1 cell membranes assessed as induction of [3H]CP55,940 binding up to 10 uM after 1.5 hrs by liquid scintillation counting assay; type: functional

Row | SMILES | IC50 (U-937) | Ki (Cannabinoid receptor 2) | inhibition [1] | IC50 [2] | IC50 (Cannabinoid receptor 1 [3]) | EC50 (Cannabinoid receptor 1 [4]) | inhibition [5] | IC50 (Monoglyceride lipase) | Activity (Cannabinoid receptor 1 [4]) | Activity (Cannabinoid receptor 1 [6]) | Activity (Cannabinoid receptor 1 [7])
1 | O=C(Nc1ccc(Cl)cc1)Nc1cccc(Nc2cccc(N3CCCC3)c2)c1 | > 10 µM | > 100 µM | inactive | > 10 µM | 9.6 µM | 13.5 µM | inactive | > 10 µM |  |  | 
2 | O=C(Nc1ccc(Cl)cc1)Nc1cccc(Nc2cccc(N3CCCC3)n2)c1 | > 10 µM | 52.6 µM | inactive | > 10 µM |  |  | inactive | > 10 µM |  |  | 
3 | O=C(Cc1ccc(Cl)cc1)Nc1cccc(-c2cccc(N3CCCC3)c2)c1 | > 10 µM | > 100 µM | inactive | > 10 µM | 1.9 µM | > 10 µM | inactive | > 10 µM |  | 10% | Active

Further lines, results first:

Row | IC50 (U-937) | Ki (Cannabinoid receptor 2) | inhibition [1] | IC50 [2] | IC50 (Cannabinoid receptor 1 [3]) | EC50 (Cannabinoid receptor 1 [4]) | inhibition [5] | IC50 (Monoglyceride lipase) | Activity (Cannabinoid receptor 1 [4]) | Activity (Cannabinoid receptor 1 [6]) | Activity (Cannabinoid receptor 1 [7]) | SMILES
4 | > 10 µM | > 10 µM | inactive | 2.1 µM |  |  |  |  |  |  |  | O=C(Nc1ccc(Cl)cc1)Nc1cccc(-c2cccc(N3CCCC3)n2)c1
5 | > 10 µM | 49.8 µM | inactive | > 10 µM | 0.29 µM | 0.043 µM | inactive | > 10 µM | Dose-dependent effect |  |  | O=C(Nc1ccc(Cl)cc1)Nc1cccc(-c2cccc(N3CCCC3)c2)c1
